The subject of series [1] is Liver microsomes. As to conditions: human, 1 µM.
The test system of series [2] is Human immunodeficiency virus 1. In words: Ratio of EC50 for bevirimat-resistant HIV1 NL4-3 harboring QVT motif of Gag SP1 V370A mutant to EC50 for wild type HIV1 NL4-3. The class given is functional. In outline: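 Multi-cycle viral replication assay in MT4 cells infected with wild-type HIV-1 NL4-3 or the V370A Gag variant. EC50 was determined against each virus, and the fold ratio was taken as mutant EC50 over wild-type EC50.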

Series [3] can be described thus: Cytotoxicity against human MT4 assessed as cell viability after 2 days. The class given is cell-based. Particulars: MT4 cells, read-out: TD50.
Series [4] relates to Human immunodeficiency virus 1. In words: Antiviral activity against bevirimat-resistant HIV1 NL4-3 harboring QVT motif of Gag SP1 V370A mutant infected in human MT4 cells assessed as reduction of viral p24 level cells […] relative to wild type HIV1 NL4-3 after 4 days by ELISA. The class given is functional, organism-based. As to conditions: Human immunodeficiency virus 1, NL4-3, MT4, 96 h. Background: In an ELISA, binding on a coated surface is turned into a signal by an enzyme label.

Series [5] has as its system Liver microsomes. In words: Half life in human liver microsomes at 1 uM. (Liver microsomes are a subcellular fraction often used to study metabolism.)
Series [6] has as its system Human immunodeficiency virus 1. In words: Antiviral activity against HIV1 NL4-3 harboring QVT motif of Gag SP1 V370A mutant infected in human TZM-bl cells by fluorescence assay relative to wild type HIV1 NL4-3. The class given is functional. Summed up: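 Single-round infection of TZM-bl cells with HIV-1 NL4-3 or the NL4-3 V370A mutant. Tat-driven luciferase expression after viral entry was the read-out. Inhibition was taken as the reduction in luciferase signal relative to infected controls without compound, expressed as relative fluorescence units.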

The nature of series [7]: Cytotoxicity against human TZM-bl assessed as cell viability at 4 uM after 2 days. The class given is cell-based. Particulars: 48 h. In outline: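 Toxicity to TZM-bl cells was checked within the single-cycle infection assay at 4 μM.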
The subject of series [8] is Human immunodeficiency virus 1. The series is described as follows: Antiviral activity against HIV1 NL4-3 infected in human TZM-bl cells assessed as reduction in luciferase gene expression by luminescence assay. The class given is functional, organism-based. Particulars: Human immunodeficiency virus 1, NL4-3, TZM-bl. Summed up: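 Single-cycle HIV-1 NL4-3 infection of TZM-bl cells; HIV-1 tat-driven luciferase expression after viral entry read as the measure of inhibition. […] control is NL4-3 infection without compound. Values are the mean of two or more independent experiments with standard deviation.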

For series [9], the system named is Human immunodeficiency virus 1. The series is described as follows: Antiviral activity against wild type HIV1 NL4-3 infected in human MT4 cells assessed as reduction of viral p24 level cells […] relative to wild type HIV1 NL4-3 after 4 days by ELISA. The class given is functional, organism-based. As to conditions: Human immunodeficiency virus 1, NL4-3, MT4, 96 h.

Series [10] relates to Human immunodeficiency virus 1. The series is described as follows: Antiviral activity against bevirimat-resistant HIV1 NL4-3 harboring QVT motif of Gag SP1 deltaT371 mutant infected in human MT4 cells assessed as reduction of viral p24 level cells […] relative to wild type HIV1 NL4-3 after 4 days by ELISA. The class given is functional, organism-based. Particulars: Human immunodeficiency virus 1, NL4-3, MT4, 96 h. In outline:
(§1)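 Multi-cycle viral replication assay in MT4 cells, run in parallel against wild-type NL4-3 and NL4-3 variants carrying V370A, ΔV370 or ΔT371 in Gag.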

The test system of series [11] is Human immunodeficiency virus 1. In words: Antiviral activity against bevirimat-resistant HIV1 NL4-3 harboring QVT motif of Gag SP1 deltaV370 mutant infected in human MT4 cells assessed as reduction of viral p24 level cells […] relative to wild type HIV1 NL4-3 after 4 days by ELISA. Particulars: Human immunodeficiency virus 1, NL4-3, MT4, 96 h. The class given is functional, organism-based. Summed up:
as §1

What is called EC50 is the concentration that produces a half-maximal response.

Consider `C=C(C)[C@@H]1CC[C@]2(C(=O)NCCCCCCCCC(=O)N[C@@H](CCC(N)=O)C(=O)OC)CC[C@]3(C)[C@H](CC[C@@H]4[C@@]5(C)CC[C@H](O)C(C)(C)[C@@H]5CC[C@]43C)[C@@H]12`, for which the CLH in the series with Liver microsomes [1] was found to be 230 µL/min/mg. Further, the “Ratio EC50” value in [2] was found to be 5. The CC50 at 48 h in [3] stood at 4800 nM. Besides, the EC50 in series [4] was 20 nM; in [8], 90 nM; in series [9], 1720 nM. For the same compound, the t1/2 with Liver microsomes [5] worked out at 30.13 min. Further, in series [6], the “fold change (FC)” value came to 2. Moreover, the Activity result in series [7] is recorded as “Non-toxic”.
`C=C(C)[C@@H]1CC[C@]2(C(=O)NCCCCCCCCC(=O)N[C@@H](CCC(N)=O)C(=O)OCc3ccccc3)CC[C@]3(C)[C@H](CC[C@@H]4[C@@]5(C)CC[C@H](O)C(C)(C)[C@@H]5CC[C@]43C)[C@@H]12` had a CLH with Liver microsomes [1] of 169 µL/min/mg. In addition, the “Ratio EC50” value in [2] came to 5. The CC50 at 48 h in series [3] turned out to be 15000 nM. Besides, the EC50 in series [4] came to 50 nM; in [10], 26 nM; in [11] it was 23 nM; in [8], 120 nM; in series [9], 190 nM. Besides, the t1/2 in the series with Liver microsomes [5] is 41.01 min. In addition, the “fold change (FC)” value in series [6] is 2. Besides, the Activity result in series [7] was “Non-toxic”.
As for `C=C(C)[C@@H]1CC[C@]2(C(=O)NCCOCCOCCNC(=O)C(C)C)CC[C@]3(C)[C@H](CC[C@@H]4[C@@]5(C)CC[C@H](O)C(C)(C)[C@@H]5CC[C@]43C)[C@@H]12`, in series [7], the Activity entry is given as “Non-toxic”. In series [8], the EC50 was more than 4000 nM.
Turning to `C=C(C)[C@@H]1CC[C@]2(C(=O)NCCOCCOCCNC(=O)Cc3nnn[nH]3)CC[C@]3(C)[C@H](CC[C@@H]4[C@@]5(C)CC[C@H](O)C(C)(C)[C@@H]5CC[C@]43C)[C@@H]12`, the Activity entry in series [7] is “Non-toxic”. Also, the EC50 in series [8] is more than 4000 nM.
For the compound `COC(=O)[C@H](CCC(N)=O)NC(=O)CCCCCCCCNC(=O)[C@]12CC[C@@H](C(C)C)[C@@H]1[C@H]1CC[C@@H]3[C@@]4(C)CC[C@H](O)C(C)(C)[C@@H]4CC[C@@]3(C)[C@]1(C)CC2`, the CLH in the series on Liver microsomes [1] was 219 µL/min/mg. In [2], the “Ratio EC50” value came out at 5. Further, in [3], the CC50 at 48 h was determined as 4600 nM. Also, the EC50 in series [4] was 20 nM; in series [8] it was 50 nM; in series [9] it was 580 nM. This compound had a t1/2 with Liver microsomes [5] of 31.64 min. Moreover, the Activity result in [7] was “Non-toxic”.
As to `CC(C)[C@@H]1CC[C@]2(C(=O)NCCCCCCCCC(=O)N[C@@H](CCC(N)=O)C(=O)O)CC[C@]3(C)[C@H](CC[C@@H]4[C@@]5(C)CC[C@H](O)C(C)(C)[C@@H]5CC[C@]43C)[C@@H]12`, the CLH with Liver microsomes [1] stood at 280 µL/min/mg. The “Ratio EC50” value in series [2] was determined as 5. Besides, in series [3], the CC50 at 48 h stood at 18600 nM. The EC50 in series [4] was found to be 240 nM; in series [8] it was 40 nM; in series [9] it was 830 nM. The compound also registered a t1/2 in the series with Liver microsomes [5] of 24.75 min. Also, the Activity result in series [7] is “Non-toxic”.
`C=C(C)[C@@H]1CC[C@]2(C(=O)NCCCCCCCNC(=O)[C@H](CCC(N)=O)NC(=O)OC(C)(C)C)CC[C@]3(C)[C@H](CC[C@@H]4[C@@]5(C)CC[C@H](O)C(C)(C)[C@@H]5CC[C@]43C)[C@@H]12` gave a CLH in the series on Liver microsomes [1] of 366 µL/min/mg. In addition, in series [2], the “Ratio EC50” value was found to be 5. In series [3], the CC50 at 48 h was 7400 nM. Also, the EC50 in series [4] amounted to 90 nM; in series [8], 40 nM; in series [9], 360 nM. In the series with Liver microsomes [5], this compound had a t1/2 of 18.93 min. Moreover, in [7], the Activity result is given as “Non-toxic”.
`C=C(C)[C@@H]1CC[C@]2(C(=O)NCCCCCCCNC(C)=O)CC[C@]3(C)[C@H](CC[C@@H]4[C@@]5(C)CC[C@H](O)C(C)(C)[C@@H]5CC[C@]43C)[C@@H]12`: in the series on Liver microsomes [1], the CLH is 272 µL/min/mg. In addition, the CC50 at 48 h in series [3] was 12600 nM. The EC50 in series [4] is 190 nM; in [10], 27 nM; in series [11], 6 nM; in [8] it was 80 nM; in [9] it was 120 nM. For the same compound, the t1/2 with Liver microsomes [5] turned out to be 25.48 min. The “fold change (FC)” value in series [6] was found to be 2. The Activity result in series [7] is reported as “Non-toxic”.
`C=C(C)[C@@H]1CC[C@]2(C(=O)O)CC[C@]3(C)[C@H](CC[C@@H]4[C@@]5(C)CC[C@H](OC(=O)CC(C)(C)C(=O)O)C(C)(C)[C@@H]5CC[C@]43C)[C@@H]12` [BEVIRIMAT]: in series [3], the CC50 at 48 h was more than 10000 nM. Moreover, the EC50 in series [4], in series [10] and in [11] was more than 4000 nM each time.
In the case of `Cc1cc(/C=C/C#N)cc(C)c1Nc1ccnc(Nc2ccc(C#N)cc2)n1` [RILPIVIRINE], the CC50 at 48 h in series [3] is more than 100 nM.

Values taken from ChEMBL document CHEMBL2057155, “Synthesis of betulinic acid derivatives as entry inhibitors against HIV-1 and bevirimat-resistant HIV-1 variants” (Bioorg Med Chem Lett, 2012).
